Measurements from different studies.
Each line is one published result; the experiments were not run side by side.
Target: BMP-2-inducible protein kinase (BMP2K, Homo sapiens, UniProt Q9NSY1)

| Structure (SMILES) | observed | mode | technique | tested at | measurement | value |
| --- | --- | --- | --- | --- | --- | --- |
| CC#CC(=O)N1CCC[C@H]1c1nc(-c2ccc(C(=O)Nc3ccccn3)cc2)c2c(N)nccn12 | enzyme activity | inhibitor |  | 1 µM | inhibition | 26% |
| CCCCC(=O)Nc1ccc(-c2ccc3ncn(CCC)c(=O)c3c2)cn1 | binding |  | competition with immobilised ligand | 0.5 µM | remaining binding | 98% |
| C=CC(=O)N1CCC[C@@H](n2nc(-c3ccc(Oc4ccccc4)cc3)c3c(N)ncnc32)C1 | enzyme activity | inhibitor |  | 1 µM | inhibition | 17% |
| C[C@]1(O)CCCN(c2nc(Nc3ccc(S(=O)(=O)N[C@H]4CC[C@H](CN5CCN(c6ccc(C7CCC(=O)NC7=O)cc6F)CC5)CC4)cc3Cl)ncc2C(F)(F)F)C1 (some centres unmarked) | binding |  | competition with immobilised ligand | 1 µM | remaining binding | 99% |
| COc1ccc2[nH]c3c4[nH]c5ccc(OC)cc5c4c4c(c3c2c1)C(=O)NC4=O | binding |  |  | 1 µM | remaining binding | 76% |
| CNS(=O)(=O)c1ccc(Nc2ncc(C(F)(F)F)c(N3CCC[C@](C)(O)C3)n2)c(C)c1 | binding |  | competition with immobilised ligand | 1 µM | remaining binding | 79% |
| COc1ccc2oc(-c3ccc4nc(N)oc4c3)c/c(=N\c3ccccc3NC(=O)CCN)c2c1 | binding |  |  | 1 µM | remaining binding | 105% |
| C[C@H]1CC[C@H](n2c3cnccc3c3cnc(Nc4ccc5c(n4)CCN(C(=O)CO)C5)nc32)CC1 | cell-free assay |  |  | 1 µM | remaining signal | 17% |
